A short description of series [1]: Mouse liver microsome assay. Conditions: for metabolism of the C-4 carboxanilide aromatic ring: microsomal metabolism studies, in words; for CLint scaled at 0.08 uM: female, CD-1, mouse, liver microsomes, pH 7.4. Type of series: in vitro ADME. In a few lines: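 Pooled female CD-1 mouse liver microsomes in 0.1 M potassium phosphate (pH 7.4) with EDTA. Test compound (0.08 uM final) incubated with NADPH-regenerating system at 37 °C, shaken, in triplicate. At 0, 0.5, 1, 2 and 4 h, quenched with cold methanol containing 2 μM caffeine internal standard; UPLC-MS. Half-life from the decay slope; CLint scaled with 0.5 mg/mL protein, 45 mg microsome/g liver and 52 g liver/kg.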

Series [2] is described as follows: Dose related exposure in the rat. Type of series: in vivo. Conditions: data not shown.
Another series is described as follows: Ames' assay. Type of series: cell-based.

For the compound `COc1ccc(NC(=O)[C@H]2c3ccccc3C(=O)N(CC(C)C)[C@@H]2c2cccs2)cc1Cl` (racemic) [10b], the “metabolism of the C-4 carboxanilide aromatic ring” value in series [1] is listed as “readily demethylated”.
By CLint scaled is commonly meant the capacity of the preparation to metabolise the compound, expressed as a volume cleared per time. As to `N#Cc1cc(NC(=O)[C@H]2c3ccccc3C(=O)N(CC(F)(F)F)[C@@H]2c2cn[nH]c2)ccc1F` (relative stereo) [13h, (3S*,4S*)-N-(3-Cyano-4-fluorophenyl)-1-oxo-3-(1H-pyrazol-4-yl)-2-(2,2,2-trifluoroethyl)-1,2,3,4-tetrahydroisoquinoline-4-carboxamide], the CLint scaled at 0.08 uM in series [1] was under 13.5 mL/min/kg.
On to `N#Cc1cc(NC(=O)[C@H]2c3ccccc3C(=O)N(CC(F)(F)F)[C@@H]2c2cccnc2)ccc1F` (relative stereo) [13i, (3S*,4S*)-N-(3-Cyano-4-fluorophenyl)-1-oxo-3-(pyridin-3-yl)-2-(2,2,2-trifluoroethyl)-1,2,3,4-tetrahydroisoquinoline-4-carboxamide], for which the dose related exposure result in series [2] is listed as “excellent dose related exposure”. Also, the CLint scaled at 0.08 uM in series [1] was 33.1 mL/min/kg.
Regarding `CC(C)CN1C(=O)c2ccccc2[C@H](C(=O)Nc2ccc(F)c(C#N)c2)[C@H]1c1ccc(C#N)s1` (racemic) [11l], the CLint scaled at 0.08 uM in series [1] was 44.7 mL/min/kg.
With `N#Cc1cc(N)ccc1F` [3-cyano-4-fluoroaniline], the “Ames' assay result” value in “Ames' assay” is on record as “negative”.
In the case of `CC(C)CN1C(=O)c2ccccc2[C@H](C(=O)Nc2cccc(C#N)c2)[C@H]1c1cccs1` (racemic) [10d], in series [1], the CLint scaled at 0.08 uM is 195 mL/min/kg and the “metabolism of the C-4 carboxanilide aromatic ring” value is on record as “hydroxylated”.
In turn, `CC(C)CN1C(=O)c2ccccc2[C@H](C(=O)Nc2ccc(F)c(C#N)c2)[C@H]1c1cn[nH]c1` (racemic) [11t] registered a CLint scaled at 0.08 uM in series [1] of 162 mL/min/kg.

These data come from article PMC5573263 (Journal of medicinal chemistry, 2016).
